Publication PMC12413468 (Communications Biology, 2025)

How the values were obtained:
[1] = tested on: 3xFLAG-OSR1 / endogenous TSC22D1; format: binding, human; conditions: HEK293T cells, 50 µM CCT blocking peptide, n = 3
How it was run: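 HEK293T cells were grown in DMEM with 10% FBS and expressed 3xFLAG-OSR1. Endogenous TSC22D1 was co-immunoprecipitated and detected by immunoblot. Three independent experiments.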

[2] = tested on: HEK293T cells stably expressing TSC22D1-mNeonGreen; experiment: TSC22D1-mNeonGreen localization, HEK293T cells; format: cell-based, human; conditions: WNK463 1 µM, 24 h, confocal microscopy, n=1
How it was run: (§1)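 Stable lines came from a lentiviral vector carrying long-isoform TSC22D1 with a C-terminal mNeonGreen tag, transfected with Lipofectamine 3000. Cells were puromycin-selected and sorted by flow cytometry. Pan-WNK inhibitor was applied at 1 µM for 24 h. Cells on coverslips were fixed (4% PFA, 15 min, RT), permeabilised (0.1% Triton X-100, 4.5 min), blocked with 10% goat serum, stained with antibodies and Alexa secondaries (1:500), mounted with DAPI and imaged by confocal microscopy. In A549, endogenous OSR1 was co-stained.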

[3] = tested on: A549 cells stably expressing TSC22D1-mNeonGreen; experiment: TSC22D1-mNeonGreen localization, A549 cells; format: cell-based, human; conditions: A549, WNK463 1 µM, 24 h
How it was run: as §1

[4] = tested on: TSC22D family mRNA in HDMEC; experiment: qPCR of TSC22D family members in HDMEC; format: cell-based, human; conditions: 1 µM WNK463, 14 hours, two replicates
[5] = tested on: phospho-SPAK Ser373/phospho-OSR1 Ser325 in HDMEC; experiment: phospho-SPAK/phospho-OSR1 immunoblot in HDMEC; format: cell-based, human; conditions: WNK463 1 µM 18 h, unlike OSR1
How it was run: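 Endothelial cells (HDMEC) were kept in MCDB 131 with 10% FBS, 10 mM L-glutamine, 10 ng/ml EGF, 1 ug/mL hydrocortisone and antibiotics, at 37 °C and 5% CO2. Pan-WNK inhibitor was given at 1 µM for 18 h. Cells were harvested in SDS/DTT/β-mercaptoethanol sample buffer, then immunoblotted with an antibody recognising phospho-SPAK Ser373/phospho-OSR1 Ser325. Results are means ± SEM, compared by unpaired two-tailed t-test.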

[6] = tested on: Cavin1 Tyr156 phosphorylation in HDMEC; experiment: Cavin1 Tyr156 phosphorylation, immunoblot in HDMEC; format: cell-based, human; conditions: WNK1 siRNA 72 h or WNK463 1 µM 18 h
How it was run: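 HDMEC were grown in MCDB 131 with 10% FBS, 10 mM L-glutamine, 10 ng/ml EGF, 1 ug/mL hydrocortisone and penicillin/streptomycin, at 37 °C and 5% CO2. Lysates were made directly in SDS/β-mercaptoethanol sample buffer and immunoblotted for phospho-Cavin1 Tyr156 and total Cavin1. Data are means ± SEM; unpaired two-tailed t-test.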

NH3^+-SAGRRFIVSPVPE-COO^− [SAGRRFIVSPVPE (WT)]
association of endogenous TSC22D1 with 3xFLAG-OSR1 [1]: prevented their association

CC(C)(C)NC(=O)c1cncn1C1CCN(c2ccc(-c3nnc(C(F)(F)F)o3)cn2)CC1 [WNK463]
TSC22D1 puncta [2]: induced TSC22D1 puncta | TSC22D1 puncta ([3]; confocal microscopy, n = 3): induced TSC22D1 puncta | localization of endogenous OSR1 ([3]; immunofluorescence): colocalized in puncta with tagged TSC22D1 | mRNA amounts of TSC22D family members [4]: altered mRNA amounts of TSC22D family members | phosphorylation of SPAK [5]: resistant | total Cavin1 protein amount [6]: little change
